Active and inactive are the calls of the source. The rule behind the calls is not given here.
Experiments:
[1] = Cytotoxicity against human TZM-bl cells assessed as maximum non-cytotoxic concentration after 48 hrs by MTT assay; type: cell-based; conditions: read-out: MNCC
Outline: (§1)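 Cells were seeded at 25,000/well in complete medium with compound at different concentrations, with untreated and DMSO controls, and incubated 48 h. MTT (5 mg/mL stock) was added for 4 h at 37 °C in the dark. Formazan was dissolved in isopropanol and A570 read. CC50 and highest non-cytotoxic concentration were derived from this assay.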

[2] = Therapeutic index, ratio of CC50 for human CEM-GFP cells to IC50 for antiviral activity against HIV-1 NL4-3 infected in human CEM-GFP cells; type: toxicity, cell-based; conditions: read-out: Ratio CC50/IC50
Outline: (§2)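 IC50 was determined from p24 ELISA 72 h after 0.5 MOI HIV-1 NL4-3 infection with compound at different concentrations. Therapeutic index = CC50/IC50.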

[3] = tested on: Human immunodeficiency virus 1; assay: Antiviral activity against HIV-1 NL4-3 infected in human TZM-bl cells assessed as reduction in viral replication at 1000 nM measured at 48 hrs post-infection by steady-glo reporter gene assay relative to control; type: functional; conditions: Human immunodeficiency virus 1, NL4-3, TZM-bl
Outline: (§3)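 TZM-bl cells (0.15×10^6/well) were infected with 0.5 MOI HIV-1 NL4-3 12 h after seeding and treated at the highest non-cytotoxic concentration, which was set by MTT assay. At 48 h post-infection, cells were lysed and mixed 1:1 with Steady-Glo substrate, and luminescence was read.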

[4] = Cytotoxicity against human CEM-GFP cells assessed as reduction in cell viability after 48 hrs by MTT assay; type: cell-based; outline: as §1
[5] = tested on: Human immunodeficiency virus 1; assay: Antiviral activity against HIV-1 NL4-3 infected in human CEM-GFP cells assessed as suppression of viral replication by measuring reduction in p24 level measured at 72 hrs post-infection by ELISA; type: functional, organism-based; conditions: Human immunodeficiency virus 1, NL4-3, CEM-GFP
Outline: (§4)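 Cells were incubated with 0.5 MOI virus in the presence of polybrene at 37 °C for 4 h with intermittent mixing, then washed and plated in complete RPMI-1640. Compound added at different concentrations, with untreated and DMSO controls. PBMC were PHA-activated. Supernatant p24 measured by capture ELISA (A450) at 72 h. % inhibition calculated relative to untreated cells.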

[6] = tested on: Human immunodeficiency virus 1; assay: Antiviral activity against HIV1 NL4-3 infected in human TZM-bl cells assessed as reduction in viral replication at 500 nM measured at 48 hrs post-infection by steady-glo reporter gene assay relative to control; type: functional; conditions: Human immunodeficiency virus 1, NL4-3, TZM-bl; outline: as §3
[7] = biological target: Protease (Human immunodeficiency virus 1) (UniProt Q9YQ12); assay: Inhibition of HIV-1 protease at 500 nM using synthetic peptide as substrate after 15 mins by fluorimetric based assay
Outline: (§5)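 Cell-free fluorometric protease kit. HIV-1 protease was diluted in reaction buffer and loaded at 10 nmol/well with or without compound. Indinavir served as positive control, with untreated and DMSO controls. Fluorescence (Ex/Em 330/450 nm) was read 15 min after addition. n = 3.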

[8] = tested on: Human immunodeficiency virus 1; assay: Antiviral activity against HIV1 NL4-3 infected in human TZM-bl cells assessed as reduction in viral replication at 100 nM measured at 48 hrs post-infection by steady-glo reporter gene assay relative to control; type: functional; conditions: Human immunodeficiency virus 1, NL4-3, TZM-bl; outline: as §3
[9] = Ratio of therapeutic index for compound to therapeutic index of AUY922
[10] = Therapeutic index, ratio of CC50 for human Jurkat J6 cells to IC50 for antiviral activity against HIV-1 NL4-3 infected in human Jurkat J6 cells; type: toxicity, cell-based; conditions: read-out: Ratio CC50/IC50; outline: as §2
[11] = tested on: Human immunodeficiency virus 1; assay: Antiviral activity against R5X4 tropic HIV-1 subtype-B 89.6 infected in human CEM-GFP cells assessed as suppression of viral replication by measuring reduction in p24 level measured at 72 hrs post-infection by ELISA; type: functional, organism-based; conditions: M:B_89.6; outline: as §4
[12] = tested on: Human immunodeficiency virus 1; assay: Antiviral activity against R5X4 tropic HIV-1 subtype-B 89.6 infected in human PBMC assessed as suppression of viral replication by measuring reduction in p24 level measured at 72 hrs post-infection by ELISA; type: functional, organism-based; conditions: M:B_89.6; outline: as §4
[13] = Cytotoxicity against human Jurkat J6 cells assessed as reduction in cell viability after 48 hrs by MTT assay; type: cell-based; outline: as §1
[14] = tested on: Human immunodeficiency virus 1; assay: Antiviral activity against HIV-1 NL4-3 infected in CEM-GFP cells assessed as reduction in HSP90 expression measured at 72 hrs post-infection by immunoblotting analysis; type: functional, organism-based
Outline: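 CEM-GFP cells were infected with 0.5 MOI HIV-1 NL4-3 with or without compound, with DMSO as vehicle control. At 72 h post-infection, HSP90 protein was measured by immunoblotting and quantified by densitometry.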

[15] = Cytotoxicity against human PBMC assessed as reduction in cell viability after 48 hrs by MTT assay; type: cell-based; outline: as §1
[16] = tested on: Human immunodeficiency virus 1; assay: Antiviral activity against HIV-1 subtype C isolate indeiC infected in human CEM-GFP cells assessed as suppression of viral replication by measuring reduction in p24 level measured at 72 hrs post-infection by ELISA; type: functional, organism-based; outline: as §4
[17] = biological target: Protease (Human immunodeficiency virus 1) (UniProt Q9YQ12); assay: Inhibition of HIV-1 protease at 1 uM using synthetic peptide as substrate after 15 mins by fluorimetric based assay; outline: as §5
[18] = Therapeutic index, ratio of CC50 for human U937 cells to IC50 for antiviral activity against HIV-1 NL4-3 infected in human U937 cells; type: toxicity, cell-based; conditions: read-out: Ratio CC50/IC50; outline: as §2
[19] = Cytotoxicity against human U937 cells assessed as reduction in cell viability after 48 hrs by MTT assay; type: cell-based, U-937; outline: as §1
[20] = tested on: Human immunodeficiency virus 1; assay: Antiviral activity against HIV-1 NL4-3 infected in human U937 cells assessed as suppression of viral replication by measuring reduction in p24 level measured at 72 hrs post-infection by ELISA; type: functional, organism-based; conditions: Human immunodeficiency virus 1, U-937, 72 h; outline: as §4
HIV-1 M:B [21] = assay: Antiviral activity against X4 tropic HIV-1 subtype-B 3B infected in human PBMC assessed as suppression of viral replication by measuring reduction in p24 level measured at 72 hrs post-infection by ELISA; type: functional; outline: as §4
HIV-1 M:B [22] = assay: Antiviral activity against X4 tropic HIV-1 subtype-B 3B infected in human CEM-GFP cells assessed as suppression of viral replication by measuring reduction in p24 level measured at 72 hrs post-infection by ELISA; type: functional, cell-based; outline: as §4
[23] = tested on: Human immunodeficiency virus 1; assay: Antiviral activity against 0.01 to 0 1 MOI HIV-1 NL4-3 infected in human CEM-GFP cells assessed as suppression of viral replication by measuring reduction in p24 level at 1 uM measured at 72 hrs post-infection by ELISA; type: functional, organism-based
Outline: (§6)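 Cells infected with HIV-1 NL4-3 at MOI 0.01, 0.1 or 1 in the presence of polybrene at 37 °C for 4 h. Cells then washed in serum-free RPMI-1640 and plated in complete RPMI-1640 with compound at its highest non-cytotoxic concentration. Untreated and DMSO controls. Supernatant p24 measured by antigen-capture ELISA (A450) at 72 h post-infection. % inhibition = (untreated − treated p24)/untreated p24 × 100.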

[24] = Therapeutic index, ratio of CC50 for human PBMC to IC50 for antiviral activity against HIV-1 NL4-3 infected in human PBMC; type: toxicity; conditions: read-out: Ratio CC50/IC50; outline: as §2
HIV-1 M:B [25] = assay: Antiviral activity against R5 tropic HIV-1 subtype-B ADA infected in human CEM-GFP cells assessed as suppression of viral replication by measuring reduction in p24 level measured at 72 hrs post-infection by ELISA; type: functional, cell-based; outline: as §4
[26] = tested on: Human immunodeficiency virus 1; assay: Antiviral activity against HIV-1 NL4-3 infected in human Jurkat J6 cells assessed as suppression of viral replication by measuring reduction in p24 level measured at 72 hrs post-infection by ELISA; type: functional, organism-based; conditions: Human immunodeficiency virus 1, Jurkat; outline: as §4
[27] = tested on: Human immunodeficiency virus 1; assay: Antiviral activity against HIV-1 NL4-3 infected in human PBMC assessed as suppression of viral replication by measuring reduction in p24 level measured at 72 hrs post-infection by ELISA; type: functional, organism-based; conditions: Human immunodeficiency virus 1, 72 h; outline: as §4
HIV-1 M:B [28] = assay: Antiviral activity against R5 tropic HIV-1 subtype-B ADA infected in human PBMC assessed as suppression of viral replication by measuring reduction in p24 level measured at 72 hrs post-infection by ELISA; type: functional; outline: as §4
[29] = tested on: Human immunodeficiency virus 1; assay: Antiviral activity against HIV-1 subtype C isolate indeiC infected in human PBMC cells assessed as suppression of viral replication by measuring reduction in p24 level measured at 72 hrs post-infection by ELISA; type: functional, organism-based; outline: as §4
[30] = Ratio of therapeutic index for compound to therapeutic index of AZT
[31] = biological target: Heat shock protein HSP90 (Homo sapiens) (UniProt P07900+P08238); assay: Inhibition of HSP90 (unknown origin) expressed in HEK-293T cells assessed as reduction in Tat-mediated transactivation at 1 uM measured at 48 hrs post-transfection by LTR-driven luciferase reporter gene assay; type: cell-based
Outline: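 HEK-293T cells were co-transfected with p-LTR-Luc and Tat using PEI in the presence or absence of compound. At 48 h post-transfection, cells were harvested and luminescence and fluorescence were measured.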

[32] = tested on: Human immunodeficiency virus 1; assay: Antiviral activity against 0.01 to 0 1 MOI HIV-1 NL4-3 infected in human PBMC assessed as suppression of viral replication by measuring reduction in p24 level at 1 uM measured at 72 hrs post-infection by ELISA; type: functional, organism-based; outline: as §6
[33] = biological target: Human immunodeficiency virus type 1 reverse transcriptase (Human immunodeficiency virus 1) (UniProt Q72547); assay: Inhibition of HIV-1 reverse transcriptase RNA-dependent DNA polymerase activity assessed as reduction in biotin-dUTP incorporation at 1 uM using poly(A)/oligo (dT)15 as template/primer by ELISA
Outline: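 RNA-dependent DNA polymerase activity of HIV-1 RT was tested with a colorimetric reverse transcriptase kit. Nevirapine served as positive control, with untreated and DMSO vehicle wells. Compound was tested at its highest non-cytotoxic concentration. n = 3.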

Sequence of Protease (Human immunodeficiency virus 1) (Q9YQ12 as listed by the source): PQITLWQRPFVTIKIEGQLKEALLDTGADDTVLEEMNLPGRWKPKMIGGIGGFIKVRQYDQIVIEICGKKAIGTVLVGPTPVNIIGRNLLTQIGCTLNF

Compound O=C(Cc1cc(-c2ccccc2)on1)Nc1ccccc1O has an MNTC at 48 h [1] of 1000 nM, a selectivity ratio [2] of 170 and an inhibition at 1 µM [3] of 94.8%. For the same compound, the CC50 at 48 h [4] was 42.9 µM and the IC50 [5] was 0.253 µM.
For O=C(Cc1cc(-c2ccccc2)on1)Nc1ccc(F)cc1, the MNTC at 48 h [1] was 500 nM, the selectivity ratio [2] was 136 and the CC50 at 48 h [4] was 11.8 µM. The inhibition at 0.5 µM [6] was 85.4% and the IC50 [5] was 0.0871 µM.
With CC(C)(C)NC(=O)[C@@H]1CN(Cc2cccnc2)CCN1C[C@@H](O)C[C@@H](Cc1ccccc1)C(=O)N[C@H]1c2ccccc2C[C@H]1O the inhibition [7] was “Active”.
Compound O=C(Cc1cc(-c2ccccc2)on1)Nc1ccc(O)cc1 has an MNTC at 48 h [1] of 1000 nM and an inhibition at 1 µM [3] of 13.4%.
O=C(Cc1cc(-c2ccccc2)on1)Nc1ccccc1 showed an MNTC at 48 h [1] of 1000 nM, a selectivity ratio [2] of 79.8 and an inhibition at 1 µM [3] of 89.1%. For the same compound, the CC50 at 48 h [4] was 23 µM and the IC50 [5] was 0.288 µM.
Compound COc1ccc(-c2cc(CC(=O)Nc3cccc(C)c3)no2)cc1 has an MNTC at 48 h [1] of 1000 nM, a selectivity ratio [2] of 55.1 and an inhibition at 1 µM [3] of 95.5%. For the same compound, the CC50 at 48 h [4] was 15.7 µM and the IC50 [5] was 0.284 µM.
COC(=O)c1ccc(NC(=O)Cc2cc(-c3ccccc3)on2)cc1 gave an MNTC at 48 h [1] of 100 nM and an inhibition at 0.1 µM [8] of 27.7%.
In the case of CC(C)NC(=O)Cc1cc(-c2ccccc2)on1, the MNTC at 48 h [1] is reported as 1000 nM, the selectivity ratio [2] is reported as 1660 and the Ratio [9] is reported as 3.5. For the same compound, the inhibition at 1 µM [3] was 85%, the selectivity ratio [10] was 1140 and the inhibition [11] was “Active”. For the same compound, the CC50 at 48 h [4] was 65.6 µM, the inhibition [12] was “Active” and the CC50 at 48 h [13] was 60.3 µM. For the same compound, the Activity [14] was “Active”, the CC50 at 48 h [15] was 67.9 µM and the inhibition [16] was “Active”. For the same compound, the inhibition [17] was “inactive”, the selectivity ratio [18] was 1070 and the CC50 at 48 h [19] was 56.6 µM. For the same compound, the IC50 [20] was 0.053 µM, the inhibition (HIV-1 M:B [21]) was “Active” and the inhibition (HIV-1 M:B [22]) was “Active”. The inhibition [23] was “Active”, the selectivity ratio [24] was 1210 and the inhibition (HIV-1 M:B [25]) was “Active”. For the same compound, the IC50 [26] was 0.0527 µM, the IC50 [27] was 0.0562 µM and the IC50 [5] was 0.0395 µM. For the same compound, the inhibition (HIV-1 M:B [28]) was “Active”, the inhibition [29] was “Active” and the Ratio [30] was 1.5. For the same compound, the inhibition [31] was “Active”, the inhibition [32] was “Active” and the inhibition [33] was “inactive”.
Work on Cc1ccc(NC(=O)Cc2cc(-c3cccs3)on2)cc1 yielded an MNTC at 48 h [1] of 100 nM and an inhibition at 0.1 µM [8] of 56.9%.
Compound O=C(Cc1cc(-c2ccco2)on1)Nc1ccc(O)cc1 has an MNTC at 48 h [1] of 1000 nM and an inhibition at 1 µM [3] of 53.1%.

Source: ChEMBL document CHEMBL4311980, “Discovery of 2-isoxazol-3-yl-acetamide analogues as heat shock protein 90 (HSP90) inhibitors with significant anti-HIV activity” (Eur J Med Chem, 2019)
